Activity calls are given as the source filed them. The rule behind the calls is not given here.
Experiments:
U-937 [1] = test: Antiproliferative activity against human U937 cells at 10 to 100 uM after 72 hrs; type: functional, cell-based
Outline: (§1)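 K-562 (chronic myeloid leukemia) and U-937 (histiocytic lymphoma) cells were exposed to the indicated compound concentrations. Proliferation and viability were scored separately at 24, 48 and 72 h. Data are mean ± SD of three independent cultures.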

[2] = biological target: T1, Histone deacetylase (Homo sapiens) (UniProt Q13547+O15379+Q9UBN7+Q92769+Q9UQL6+Q8WUI4+Q9BY41+Q96DB2+P56524+Q9UKV0+Q969S8); test: Increase in HDAC activity in human K562 cells nuclear extracts at 100 uM; type: cell-based
Outline: (§2)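 Total HDAC activity was measured in vitro on K-562 nuclear extracts with compound at 100 µM. Values are the mean percent change from two independent experiments.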

U-937 [3] = test: Antiproliferative activity against human U937 cells at 10 to 100 uM after 24 to 48 hrs; type: functional, cell-based; outline: as §1
PBMC = test: Cytotoxicity against human PBMC assessed as reduction in cell viability at 10 to 100 uM after 24 to 48 hrs
K562 [4] = test: Antiproliferative activity against human K562 cells at 10 to 100 uM after 24 to 72 hrs; type: functional, cell-based; outline: as §1
K562 [5] = test: Cytotoxicity against human K562 cells assessed as reduction in cell viability at 10 to 100 uM after 24 to 72 hrs; type: functional, cell-based; outline: as §1
[6] = biological target: T1, Histone deacetylase (Homo sapiens); test: Inhibition of HDAC in human K562 cells nuclear extracts at 100 uM; type: cell-free; outline: as §2
U-937 [7] = test: Cytotoxicity against human U937 cells assessed as reduction in cell viability at 10 to 100 uM after 24 to 72 hrs; type: functional, cell-based; outline: as §1
U-937 [8] = test: Antiproliferative activity against human U937 cells at 10 to 100 uM after 24 to 72 hrs; type: functional, cell-based; outline: as §1
[9] = biological target: T2, Protein deacetylase HDAC6 (Homo sapiens, UniProt Q9UBN7); test: Inhibition of HDAC6 (unknown origin)
T2 sequence (Q9UBN7 whole entry): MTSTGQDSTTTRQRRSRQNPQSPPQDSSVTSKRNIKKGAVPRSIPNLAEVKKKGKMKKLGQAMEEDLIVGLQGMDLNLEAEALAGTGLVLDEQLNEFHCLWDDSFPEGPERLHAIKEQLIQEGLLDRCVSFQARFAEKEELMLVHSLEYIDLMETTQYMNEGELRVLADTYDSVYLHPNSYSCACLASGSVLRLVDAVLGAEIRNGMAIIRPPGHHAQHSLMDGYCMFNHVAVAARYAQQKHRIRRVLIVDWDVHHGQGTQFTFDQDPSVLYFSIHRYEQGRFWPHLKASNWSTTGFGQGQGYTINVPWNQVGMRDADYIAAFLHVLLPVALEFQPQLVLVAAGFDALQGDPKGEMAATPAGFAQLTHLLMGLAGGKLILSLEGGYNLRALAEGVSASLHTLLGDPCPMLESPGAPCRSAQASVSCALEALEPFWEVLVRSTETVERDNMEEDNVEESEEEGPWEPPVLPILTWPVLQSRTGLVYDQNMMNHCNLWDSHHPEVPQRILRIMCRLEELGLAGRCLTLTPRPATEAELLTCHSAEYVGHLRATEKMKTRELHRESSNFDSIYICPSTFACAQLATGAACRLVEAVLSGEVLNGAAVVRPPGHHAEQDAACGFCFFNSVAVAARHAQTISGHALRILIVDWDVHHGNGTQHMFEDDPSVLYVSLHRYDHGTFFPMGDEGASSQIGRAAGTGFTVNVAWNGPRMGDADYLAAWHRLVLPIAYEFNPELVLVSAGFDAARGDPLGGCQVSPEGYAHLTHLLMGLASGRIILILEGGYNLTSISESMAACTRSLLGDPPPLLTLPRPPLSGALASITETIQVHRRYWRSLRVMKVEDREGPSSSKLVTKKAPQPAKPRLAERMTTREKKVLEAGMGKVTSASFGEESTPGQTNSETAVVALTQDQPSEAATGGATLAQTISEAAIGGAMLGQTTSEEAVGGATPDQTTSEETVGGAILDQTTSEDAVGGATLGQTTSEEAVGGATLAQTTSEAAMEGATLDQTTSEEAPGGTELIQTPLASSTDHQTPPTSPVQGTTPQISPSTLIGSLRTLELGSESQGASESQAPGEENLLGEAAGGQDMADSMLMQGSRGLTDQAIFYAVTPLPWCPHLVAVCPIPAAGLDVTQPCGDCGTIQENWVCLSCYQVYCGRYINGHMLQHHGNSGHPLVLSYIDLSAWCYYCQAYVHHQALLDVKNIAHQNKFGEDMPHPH
Outline: (§3)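 Activity of individual HDAC isoenzymes (classes I, IIb and IV) was measured in vitro with compound. IC50 values come from two independent experiments.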

Histone deacetylase 8 = biological target: T3, Histone deacetylase 8 (Homo sapiens, UniProt Q9BY41); test: Inhibition of HDAC8 (unknown origin); outline: as §3
T3 sequence (Q9BY41 whole entry): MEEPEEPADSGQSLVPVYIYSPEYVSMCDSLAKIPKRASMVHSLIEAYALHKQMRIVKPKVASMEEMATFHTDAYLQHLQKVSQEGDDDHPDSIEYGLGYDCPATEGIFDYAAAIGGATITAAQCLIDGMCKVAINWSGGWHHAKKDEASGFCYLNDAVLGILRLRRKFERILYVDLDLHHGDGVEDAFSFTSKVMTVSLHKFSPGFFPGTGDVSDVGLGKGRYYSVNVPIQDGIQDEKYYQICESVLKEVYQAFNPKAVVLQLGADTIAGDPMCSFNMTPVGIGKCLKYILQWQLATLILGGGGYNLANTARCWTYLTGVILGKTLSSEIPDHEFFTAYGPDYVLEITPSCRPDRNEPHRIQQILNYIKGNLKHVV

[10] = biological target: T4, Polyamine deacetylase HDAC10 (Homo sapiens, UniProt Q969S8); test: Inhibition of HDAC10 (unknown origin); outline: as §3
T4 sequence (Q969S8 whole entry): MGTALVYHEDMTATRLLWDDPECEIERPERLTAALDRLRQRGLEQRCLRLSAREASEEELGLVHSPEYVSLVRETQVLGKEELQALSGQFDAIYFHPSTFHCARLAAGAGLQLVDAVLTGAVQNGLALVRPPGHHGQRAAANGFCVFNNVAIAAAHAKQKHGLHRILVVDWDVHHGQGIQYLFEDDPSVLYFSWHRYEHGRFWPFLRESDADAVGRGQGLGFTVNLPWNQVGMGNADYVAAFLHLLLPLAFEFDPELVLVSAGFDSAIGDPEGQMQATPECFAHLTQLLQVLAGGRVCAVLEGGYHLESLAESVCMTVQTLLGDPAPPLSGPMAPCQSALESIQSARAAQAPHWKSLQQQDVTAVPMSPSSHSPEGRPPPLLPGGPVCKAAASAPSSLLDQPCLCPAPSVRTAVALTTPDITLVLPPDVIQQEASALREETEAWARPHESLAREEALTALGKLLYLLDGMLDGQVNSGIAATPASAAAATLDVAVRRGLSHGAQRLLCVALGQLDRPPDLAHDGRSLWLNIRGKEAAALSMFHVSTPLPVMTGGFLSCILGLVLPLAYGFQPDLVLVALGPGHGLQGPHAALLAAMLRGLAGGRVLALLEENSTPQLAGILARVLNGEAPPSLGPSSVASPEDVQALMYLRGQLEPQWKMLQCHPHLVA

Histone deacetylase 1 = Histone deacetylase 1 (Homo sapiens, UniProt Q13547); test: Inhibition of HDAC1 (unknown origin); outline: as §3
Sequence of Histone deacetylase 1 (Q13547 whole entry): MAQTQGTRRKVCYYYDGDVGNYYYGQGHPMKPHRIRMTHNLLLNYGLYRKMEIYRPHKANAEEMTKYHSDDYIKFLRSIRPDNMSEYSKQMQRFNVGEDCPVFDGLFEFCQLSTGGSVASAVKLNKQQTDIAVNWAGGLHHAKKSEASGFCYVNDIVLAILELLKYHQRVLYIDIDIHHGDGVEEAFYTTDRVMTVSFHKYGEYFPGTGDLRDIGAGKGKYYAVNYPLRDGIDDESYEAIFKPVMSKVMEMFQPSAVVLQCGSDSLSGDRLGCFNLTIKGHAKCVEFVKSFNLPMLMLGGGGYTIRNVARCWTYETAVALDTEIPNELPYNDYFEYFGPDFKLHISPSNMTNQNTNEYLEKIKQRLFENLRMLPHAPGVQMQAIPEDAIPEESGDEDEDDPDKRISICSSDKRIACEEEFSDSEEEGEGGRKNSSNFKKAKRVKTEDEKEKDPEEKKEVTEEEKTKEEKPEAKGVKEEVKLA

Histone deacetylase 11 = biological target: T5, Histone deacetylase 11 (Homo sapiens, UniProt Q96DB2); test: Inhibition of HDAC11 (unknown origin); outline: as §3
T5 sequence (Q96DB2 whole entry): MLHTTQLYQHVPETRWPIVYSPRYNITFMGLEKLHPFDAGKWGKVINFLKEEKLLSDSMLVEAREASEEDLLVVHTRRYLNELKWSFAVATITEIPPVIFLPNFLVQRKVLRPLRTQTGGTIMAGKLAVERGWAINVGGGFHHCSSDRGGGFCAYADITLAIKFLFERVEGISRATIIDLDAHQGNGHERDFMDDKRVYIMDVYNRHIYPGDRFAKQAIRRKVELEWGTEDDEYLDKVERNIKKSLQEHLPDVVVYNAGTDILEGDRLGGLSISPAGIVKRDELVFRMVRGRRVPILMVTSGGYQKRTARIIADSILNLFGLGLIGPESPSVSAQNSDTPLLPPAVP

Histone deacetylase 2 = Histone deacetylase 2 (Homo sapiens, UniProt Q92769); test: Inhibition of HDAC2 (unknown origin); outline: as §3
Sequence of Histone deacetylase 2 (Q92769 whole entry): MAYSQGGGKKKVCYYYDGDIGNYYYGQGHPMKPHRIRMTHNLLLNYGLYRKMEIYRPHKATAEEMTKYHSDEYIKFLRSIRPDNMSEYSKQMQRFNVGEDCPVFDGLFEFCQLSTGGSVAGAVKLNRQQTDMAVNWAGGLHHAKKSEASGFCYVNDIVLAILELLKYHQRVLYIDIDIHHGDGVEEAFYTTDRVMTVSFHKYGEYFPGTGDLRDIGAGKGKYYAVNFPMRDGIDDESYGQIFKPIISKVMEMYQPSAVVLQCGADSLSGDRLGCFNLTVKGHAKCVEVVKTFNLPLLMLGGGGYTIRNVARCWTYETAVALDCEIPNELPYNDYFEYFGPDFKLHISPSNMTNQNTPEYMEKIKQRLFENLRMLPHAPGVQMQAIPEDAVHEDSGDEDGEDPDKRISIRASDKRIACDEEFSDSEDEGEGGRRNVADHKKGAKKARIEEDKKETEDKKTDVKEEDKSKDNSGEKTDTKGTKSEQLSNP

Histone deacetylase 3 = Histone deacetylase 3 (Homo sapiens, UniProt O15379); test: Inhibition of HDAC3 (unknown origin); outline: as §3
Sequence of Histone deacetylase 3 (O15379 whole entry): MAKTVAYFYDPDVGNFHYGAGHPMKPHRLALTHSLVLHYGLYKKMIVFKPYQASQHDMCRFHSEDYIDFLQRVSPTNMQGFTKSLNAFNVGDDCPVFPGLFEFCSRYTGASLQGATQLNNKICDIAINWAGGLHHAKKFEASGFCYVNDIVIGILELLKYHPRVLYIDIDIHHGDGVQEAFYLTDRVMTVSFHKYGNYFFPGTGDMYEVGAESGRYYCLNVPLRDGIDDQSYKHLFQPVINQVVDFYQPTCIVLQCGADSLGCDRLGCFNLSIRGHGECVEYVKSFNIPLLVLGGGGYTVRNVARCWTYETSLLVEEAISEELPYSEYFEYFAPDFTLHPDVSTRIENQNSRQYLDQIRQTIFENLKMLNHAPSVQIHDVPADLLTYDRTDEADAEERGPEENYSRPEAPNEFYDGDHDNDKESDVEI

SMILES | inhibition [6] | Activity (PBMC) | inhibition (K562 [4]) | inhibition (U-937 [8]) | other results
COc1ccc(/C=C/C=O)cc1OC [3,4-DIMETHOXY CINNAMALDEHYDE] | – | Non-toxic | inactive | – | inhibition (U-937 [1]): Active; Activity [2]: 80%; inhibition (U-937 [3]): inactive; Activity (K562 [5]): inactive
COc1ccc2cc(C(C)=O)c(=O)oc2c1 | 20% | Non-toxic | inactive | – | inhibition (U-937 [1]): Active; inhibition (U-937 [3]): inactive; Activity (K562 [5]): inactive
COc1ccc(/C=C/C(=O)c2cc(=O)oc3cc(OC)ccc23)cc1 | 20% | Non-toxic | Active | Active | inhibition (U-937 [7]): Active
COc1ccc2cc(C(=O)/C=C/C=C/c3ccc(O)c(OC)c3)c(=O)oc2c1 | < 10% | – | – | – | –
COc1ccc2cc(C(=O)/C=C/C=C/c3ccc(OC)c(OC)c3)c(=O)oc2c1 | 50% | Non-toxic | Active | Active | IC50 [9]: 32 µM; IC50 (Histone deacetylase 8): 28 µM; IC50 [10]: 85 µM; IC50 (Histone deacetylase 1): 59 µM; IC50 (Histone deacetylase 11): 74 µM; IC50 (Histone deacetylase 2): 33 µM; IC50 (Histone deacetylase 3): 12 µM

More lines, main results first:

inhibition [6] | SMILES | Activity (PBMC) | inhibition (K562 [4]) | inhibition (U-937 [8]) | other results
< 10% | O=C(/C=C/c1ccccc1)c1cc2ccccc2oc1=O | – | – | – | –
< 10% | COc1ccc2cc(C(=O)/C=C/c3ccc(OC)c(OC)c3)c(=O)oc2c1 | – | – | – | –
30% | COc1ccc(/C=C/C=C/C(=O)c2cc3ccc(OC)cc3oc2=O)cc1 | Non-toxic | Active | Active | –
< 10% | COc1ccc(/C=C/C(=O)c2cc3ccc(OC)cc3oc2=O)cc1 | – | – | – | –
< 10% | O=C(/C=C/C=C/c1ccccc1)c1cc2ccccc2oc1=O | – | – | – | –

— ChEMBL document CHEMBL3351243, “Novel inhibitors of human histone deacetylases: design, synthesis and bioactivity of 3-alkenoylcoumarines” (Bioorg Med Chem Lett, 2014)
